Assay results as given in ChEMBL document CHEMBL1944521, “Amide-modified prenylcysteine based Icmt inhibitors: Structure-activity relationships, kinetic analysis and cellular characterization” (Bioorg Med Chem, 2012).
Activity calls are given as the source filed them. The calls are words filed in the database; no cut-off is given here.

Key:
[1] = biological target: T1, Protein-S-isoprenylcysteine O-methyltransferase (Homo sapiens, UniProt O60725); experiment: Activity at His-tagged human Icmt membrane protein over-expressed in Saccharomyces cerevisiae 2766 using [14C]-SAM as substrate at 25 uM by scintillation counting
[2] = biological target: T1, Protein-S-isoprenylcysteine O-methyltransferase; experiment: Inhibition of His-tagged human Icmt membrane protein over-expressed in Saccharomyces cerevisiae 2766 using [14C]-SAM and N-acetyl-S-farnesyl-l-cysteine as substrate measured after 30 mins by scintillation counting
[3] = biological target: T1, Protein-S-isoprenylcysteine O-methyltransferase; experiment: Competitive inhibition of His-tagged human Icmt membrane protein over-expressed in Saccharomyces cerevisiae 2766 using [14C]-SAM and N-acetyl-S-farnesyl-l-cysteine as substrate measured after 30 mins by scintillation counting
Procedure, shortened: (§1)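 Mode of inhibition: AFC concentration varied at fixed inhibitor levels in the His-hIcmt vapor diffusion assay (14C-SAM, 30 °C, 30 min). Three trials per inhibitor concentration were averaged and plotted as Lineweaver-Burk. KIC and KIU were derived from IC50 by Cheng–Prusoff as adapted by Cer et al.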

[4] = biological target: T1, Protein-S-isoprenylcysteine O-methyltransferase; experiment: Noncompetitive inhibition of His-tagged human Icmt membrane protein over-expressed in Saccharomyces cerevisiae 2766 using [14C]-SAM and N-acetyl-S-farnesyl-l-cysteine as substrate measured after 30 mins by scintillation counting; procedure, shortened: as §1
[5] = biological target: T1, Protein-S-isoprenylcysteine O-methyltransferase; experiment: Inhibition of His-tagged human Icmt membrane protein over-expressed in Saccharomyces cerevisiae 2766 using [14C]-SAM and N-acetyl-S-farnesyl-l-cysteine as substrate at 10 uM preincubated on ice and measured after 30 mins by scintillation counting
[6] = biological target: T1, Protein-S-isoprenylcysteine O-methyltransferase; experiment: Inhibition of Icmt in TCR-stimulated human Jurkat T cells assessed as inhibition of Ras activation at 25 uM after 24 hrs by immunoblot analysis; format: cell-based
Procedure, shortened: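 Jurkat cells were treated 24 h with compound (25 μM), vehicle or simvastatin (36.7 μM), then held with anti-CD-3ε (20 μg/mL) 15 min on ice and stimulated 10 min at 37 °C. GTP-Ras was pulled down from NP40 lysates on GST-RBD glutathione beads (30 min, 4 °C) and immunoblotted with anti-pan-Ras. Bands were quantified by densitometry; three independent experiments.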

[7] = biological target: T1, Protein-S-isoprenylcysteine O-methyltransferase; experiment: Inhibition of Icmt-mediated GFP-K-Ras membrane localization in human Jurkat T cells at 10 uM after 24 hrs by fluorescent microscopic analysis; format: cell-based
Procedure, shortened: (§2)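 Jurkat E6.1 cells were electroporated with 20 μg GFP-K-Ras, then treated 24 h at 37 °C with DMSO, simvastatin (20 μM) or compound (0.1, 1, 10 μM). Cells were put on polylysine coverslips, fixed in 3% formaldehyde and viewed by fluorescence microscopy. Localization was scored visually as normal, partial or complete mislocalization in random fields of 100 cells; three independent experiments.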

[8] = biological target: T1, Protein-S-isoprenylcysteine O-methyltransferase; experiment: Inhibition of Icmt-mediated GFP-K-Ras membrane localization in human Jurkat T cells at 0.1 uM after 24 hrs by fluorescent microscopic analysis; format: cell-based; procedure, shortened: as §2
[9] = biological target: T1, Protein-S-isoprenylcysteine O-methyltransferase; experiment: Inhibition of Icmt in TCR-stimulated human Jurkat T cells assessed as inhibition of Ras-mediated Erk activation at 25 uM after 24 hrs by immunoblot analysis relative to control; format: cell-based
Procedure, shortened: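 Jurkat cells were treated 24 h with compound (25 μM), vehicle or simvastatin (36.7 μM), then held with anti-CD-3ε (20 μg/mL) 15 min on ice and stimulated 10 min at 37 °C. Triton lysates were run on 6–15% gels and immunoblotted for phospho-Erk, with GAPDH as loading control. Bands were quantified by densitometry relative to control; three independent experiments.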

T1 sequence (O60725 whole entry): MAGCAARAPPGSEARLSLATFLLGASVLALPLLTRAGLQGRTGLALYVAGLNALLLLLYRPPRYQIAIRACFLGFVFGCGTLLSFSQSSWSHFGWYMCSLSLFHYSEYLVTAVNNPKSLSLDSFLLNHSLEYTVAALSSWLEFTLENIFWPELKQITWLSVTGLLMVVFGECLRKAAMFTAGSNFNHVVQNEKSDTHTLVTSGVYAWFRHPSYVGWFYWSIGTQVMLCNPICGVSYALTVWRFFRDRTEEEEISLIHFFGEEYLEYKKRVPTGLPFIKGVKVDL

Compound	Activity [1]	IC50 ([2]; read-out: IC50) [µM]	inhibition [5]	further results
CC(C)=CCC/C(C)=C/CC/C(C)=C/CSC[C@H](NC(=O)c1cccc(Oc2ccccc2)c1)C(=O)O	inactive	22.6	–	–
CC(=O)N[C@@H](CSC/C=C(\C)CC/C=C(\C)CCC=C(C)C)C(=O)O	–	–	–	IC50 [2]: Not Active
CC(C)=CC/C(=C/CSC[C@H](NC(=O)c1ccccc1Oc1ccccc1)C(=O)O)CCc1ccc(-c2ccccc2)cc1	–	2.5	–	inhibition [6]: Active; Kic [3]: 0.5 µM; inhibition [7]: 75%; Kiuc [4]: 1.9 µM; inhibition [8]: 35%; fold change (FC) [9]: 3
CC(C)=CCC/C(C)=C/CC/C(C)=C/CSC[C@H](NC(=O)c1ccc(Oc2ccccc2)cc1)C(=O)O	inactive	63	–	–
CC(C)=CCC/C(C)=C/CC/C(C)=C/CSC[C@H](NC(=O)c1cccc2c1oc1ccccc12)C(=O)O	inactive	58	Active	–
CC(C)=CCC/C(C)=C/CC/C(C)=C/CSC[C@@H](C(=O)O)N(C)C(=O)c1ccccc1Oc1ccccc1	inactive	6.7	Active	–
CCCCCCCCCCCSC[C@H](NC(=O)c1ccccc1Oc1ccccc1)C(=O)O	inactive	210	Active	–

The next lines start with results.

Activity [1]	IC50 ([2]; read-out: IC50) [µM]	inhibition [5]	Compound	further results
–	6.2	–	CC(C)=CCC/C(C)=C/CC/C(C)=C/CSC[C@H](NC(=O)c1ccccc1Oc1ccccc1)C(=O)O	Kic [3]: 1.4 µM; Kiuc [4]: 4.8 µM
inactive	75	Active	CC(C)=CCC/C(C)=C/CC/C(C)=C/CSC[C@H](NC(=O)c1ccccc1COc1ccccc1)C(=O)O	–
inactive	7.8	Active	CC(C)=CCC/C(C)=C/CC/C(C)=C/CSC[C@@H](NC(=O)c1ccccc1Oc1ccccc1)C(=O)O	–
inactive	14.7	Active	CC(C)=CCC/C(C)=C/CC/C(C)=C/CSC[C@H](NC(=O)c1ccccc1Sc1ccccc1)C(=O)O	–
inactive	38	–	CC(C)=CCC/C(C)=C/CC/C(C)=C/CC/C(C)=C/CSC[C@H](NC(=O)c1ccccc1Oc1ccccc1)C(=O)O	–
inactive	49	Active	CC(C)=CCC/C(C)=C/CC/C(C)=C/CSC[C@H](NC(=O)c1ccccc1COCc1ccccc1)C(=O)O	–
inactive	38	Active	CC(C)=CCC/C(C)=C/CC/C(C)=C/CSC[C@H](NC(=O)c1ccccc1Cc1ccccc1)C(=O)O	–
inactive	13.4	Active	CC(C)=CCC/C(C)=C/CC/C(C)=C/CSC[C@H](NC(=O)c1ccccc1OCc1ccccc1)C(=O)O	–
